This is a sample that favours compounds with a hit; in the whole collection about 1.4% have one here.
KLK5 inh – blocks human kallikrein 5 protease activity; inhibition, % at 5 µM; Q9Y337; 210,000 tested, 0.59% active; recombinant hK5, fluorogenic AMC substrate cleavage;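 active = inhibition of 40% or more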;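 also: 0% = enzyme controls without compound and 100% = no-enzyme blanks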
Target sequence (Q9Y337 67-293 limits assumed): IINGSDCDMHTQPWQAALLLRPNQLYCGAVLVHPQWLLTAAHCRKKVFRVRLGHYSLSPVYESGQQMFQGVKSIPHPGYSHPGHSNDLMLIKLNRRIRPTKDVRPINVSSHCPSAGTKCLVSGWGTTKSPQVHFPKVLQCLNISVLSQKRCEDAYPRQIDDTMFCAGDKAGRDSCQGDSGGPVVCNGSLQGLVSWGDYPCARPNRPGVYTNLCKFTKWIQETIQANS
FXIa inh 1536 – factor XIa (human) inhibition; P03951; purified FXIa, Boc-Glu-Ala-Arg-AMC fluorogenic substrate; inhibition, % at 5 µM; 220,000 tested, 0.14% active;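 active = inhibition of at least 40%; inactive = inhibition below 40%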;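 also: fluorescence of freed AMC excited at 355 nm; 0% = enzyme without compound and 100% = no enzyme blank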
thrombin 1536 – blocks human thrombin protease activity | AID 1046 | P00734 | inhibition, % at 5 µM | 220,000 tested, 0.26% active | alpha-thrombin, Boc-VPR-AMC fluorogenic substrate cleavage;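 active = inhibition at or above 40%; inactive = inhibition below 40%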;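 also: 0% = enzyme with no compound and 100% = wells without enzyme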
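Material: human alpha-thrombin enzyme / Medium: pH 7.5 Tris (50 mM) with NaCl 150 mM, Tween 20 0.05% / Compound: single-point dosing at 5 µM, 0.2% DMSO / Incubation: enzyme reaction carried out at room temperature / Detection: AMC fluorescence, 355/460 nm / Read-out basis: percent inhibition scaled between no-compound controls and no-enzyme blanks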
FXIIa inh 1536 – inhibitors of human coagulation factor XIIa | purified FXIIa, Boc-QGR-AMC fluorogenic substrate, 2 h | inhibition, % at 5 µM | P00748 | 220,000 tested, 0.3% active | AID 800; in the data active = inhibition above about 40%;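 also: 0% = enzyme with no compound and 100% = blank without enzyme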
Rce1 inhib – inhibitors of yeast Ras-converting enzyme; AID 2563; 290,000 tested, 0.27% active; Q03530; yeast membranes, quenched prenylated peptide cleavage fluorescence; calls only;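 active = fall in fluorescence gain of 50% or more versus controls, with final raw signal at or below 3038400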;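 also: plate controls were neutral control wells for no effect and wells lacking membranes for full effect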
Target sequence (Q03530 whole entry, looked up): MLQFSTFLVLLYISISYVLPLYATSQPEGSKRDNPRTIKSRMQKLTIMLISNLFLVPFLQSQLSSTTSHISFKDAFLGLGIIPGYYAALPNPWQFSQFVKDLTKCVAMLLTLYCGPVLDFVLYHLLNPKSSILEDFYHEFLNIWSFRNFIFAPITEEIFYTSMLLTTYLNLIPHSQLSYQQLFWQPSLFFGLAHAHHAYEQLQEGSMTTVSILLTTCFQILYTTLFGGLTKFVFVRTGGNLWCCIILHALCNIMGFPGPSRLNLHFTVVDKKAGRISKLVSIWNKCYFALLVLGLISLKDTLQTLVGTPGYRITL
CTSL1 counter – counter-screen for PFM18AAP inhibitors: inhibitors of F. hepatica cathepsin L1; recombinant F. hepatica cathepsin L1, Z-Leu-Arg-MCA fluorescence; 300,000 tested, 0.49% active; inhibition, % at 5.96 µM; AID 1906;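 active = inhibition above the mean of all tested compounds plus 3 SD, set per screening campaign, cut at about 17% in these data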;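 also: 0% = plate median of test compound wells and 100% = 1 µM Z-Phe-Ala-diazomethylketone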
The depositor's hits bear a star; i = inactive; x = no result given; + = active, no number.

SMILES | KLK5 inh | FXIa inh 1536 | thrombin 1536 | FXIIa inh 1536 | Rce1 inhib | CTSL1 counter
Cc1ccccc1/C=C1\SC(=S)N(/N=C/c2cc([N+](=O)[O-])ccc2O)C1=O | 5 | 2 | 56* | 13 | i | 9
CCOC(=O)CC(NC(=O)c1cc2cccc(OC)c2oc1=O)c1ccc(OC)cc1 (stereo unspecified) | x | x | x | x | i | 1
Oc1cccc(-c2nc3ccccc3s2)c1 | 63* | 14 | 104* | 12 | i | -3
Cc1cc(C)n(C(=O)/C(C#N)=N/Nc2cc(Cl)cc(Cl)c2)n1 | 22 | 30 | 9 | 23 | i | 20*
CCOC(=O)C1CCN(C(=O)Nc2cc(Cl)cc(Cl)c2)CC1 | -2 | -1 | -2 | 6 | i | -5
CCC(C)Sc1cccc(-c2nc3ccc(C)cn3c2NC2CCCCC2)c1 (stereo unspecified) | x | x | x | x | i | 3
C=CCOc1ccc(-c2n[nH]c(=S)o2)cc1 | -6 | -2 | x | 1 | + | 3
Cc1ccnc(NC(=O)CCCOc2ccc(Cl)cc2C)c1 | 41* | 35 | 6 | 27 | i | -1
O=C1C(NS(=O)(=O)c2ccc(Br)cc2)=C(N2CCCCC2)C(=O)c2ccccc21 | x | x | x | x | i | -1
CCCOP(=O)(c1ccc(N(C)C)cc1)C(Nc1ccccc1)c1ccc(C)cc1 (stereo unspecified) | -5 | 4 | 0 | 13 | i | 21*
Cc1ccc(C(=O)c2c3ccc(C(F)(F)F)cc3[n+]([O-])n2CCCC(N)=O)cc1 | x | x | x | x | + | 2
Cc1cc(F)ccc1N1CCC(N2CCN(CCC(C)C)C(CCO)C2)CC1 (stereo unspecified) | 42* | 40 | 45* | 28 | i | -6
COc1ccc(C(=O)c2c(C(F)(F)F)oc3c2C(=O)c2ccccc2C3=O)cc1 | 4 | 1 | 4 | 7 | i | 28*
CC(C)Oc1cccc(-c2cc(C(=O)NC(=S)N(C)c3ccccc3C(=O)O)c3ccccc3n2)c1 | -26 | 7 | -5 | 14 | i | -5
Cc1cccc(NCc2ccc(Br)cc2)n1 | x | x | x | x | i | -4
CN(C)c1ccc(C(=O)NN2C(=O)c3ccccc3C2=O)cc1 | -4 | 0 | -1 | 99* | i | 1
CCN(CC)CCCNC(=O)CCc1c(C)n(CC)c2cc(-c3ccccc3OC)nn2c1=O | x | x | x | x | + | -1
Clc1cccc(CSc2nnc(-c3c[nH]c4ccccc34)o2)c1 | 17 | 3 | -6 | 13 | i | 3
CC(=O)Cc1nsc(NC(=O)c2cccc(F)c2)n1 | 52* | 25 | 0 | 21 | i | 0
CCOC(=O)c1sc(N2C(=O)C(O)=C(C(=O)c3ccco3)C2c2ccc([N+](=O)[O-])cc2)nc1C (stereo unspecified) | x | x | x | x | i | 0
O=C(CCCSc1nc2ccccc2[nH]1)N1CCN(c2ccc([N+](=O)[O-])cc2)CC1 | -5 | -9 | -6 | 1 | i | -1
COc1ccc2[nH]c3c(=O)n(CCN4CCOCC4)cnc3c2c1 | -5 | -5 | -6 | 2 | i | 1
CC(CNC(=O)C1CCCN(S(=O)(=O)N2CCOCC2)C1)c1ccccc1 (stereo unspecified) | x | x | x | x | i | 1
O=C(Cn1ncc2c1-c1ccccc1OC2)N(Cc1ccco1)C1CCCCC1 | -2 | 4 | -1 | 13 | i | 62*
C=C(C)COc1ccc(-c2[nH]ncc2Oc2ccccc2OCC)c(O)c1 | 13 | 3 | -1 | 16 | i | 0
SMILES | KLK5 inh | FXIa inh 1536 | thrombin 1536 | FXIIa inh 1536 | Rce1 inhib | CTSL1 counter
CC(=O)N/C(=C\c1ccccc1)C(=O)OCC(=O)N(C)C1CCCCC1 | 44* | 5 | 10 | 18 | i | -2
CCN(CC)C(=O)CN1CCN(c2ncccn2)CC1 | 64* | 4 | 33 | 10 | i | 0
C/C(=N\NC(=O)c1cccc(N/N=C(\C)c2ccccc2)c1)c1ccccc1 | 29 | 19 | 27 | 63* | x | 1
Nc1nnnn1/N=C/c1ccccc1OCc1ccc(Cl)cc1Cl | -2 | 7 | 3 | 9 | + | 11
COc1cc(CNCCc2ccc(S(N)(=O)=O)cc2)ccc1OCC(=O)N1CCCCC1 | -3 | 2 | -7 | 10 | i | -4
CCC(=O)N1CCN(c2ccc(NC(=O)COc3ccccc3[N+](=O)[O-])cc2)CC1 | -24 | -3 | -3 | 11 | i | 1
O=C(O)c1cccc(N2CCCC2)c1 | 128* | -8 | -1 | -9 | i | -1
O=C(CN(C(=O)CSc1nnc(COc2ccccc2)o1)c1ccc(F)cc1)NC1CCCCC1 | 130* | 6 | 25 | 31 | i | 1
COc1cc(C(=O)NCCCNc2ccc([N+](=O)[O-])cc2)cc(OC)c1OC | -12 | 7 | 2 | 10 | i | 3
CCCc1cc(=O)[nH]c(Nc2ccc3c(c2)OCCO3)n1 | -3 | -1 | 5 | 8 | i | -3
COC(=O)/C=c1\[nH]c2nnc(C)n2c1=O | 2 | 1 | -1 | 1 | + | 3
Cc1ccc(CSc2nnc(-c3ccncc3)n2CC2CCCO2)cc1 (stereo unspecified) | 81* | 9 | 19 | 26 | i | 1
Cc1ccc(NC(=O)c2sc(Cl)nc2C)c(C)c1 | -12 | 4 | -11 | 11 | i | -1
CC(C)C(=O)Nc1c2c(nc3ccccc13)N(C)CC2 | -52 | -11 | -7 | -10 | + | 0
Cc1ccc2cc(CN(c3cccc(C)c3C)S(=O)(=O)c3ccccc3)c(=O)[nH]c2c1 | x | x | x | x | i | 0
CCOC(=O)c1c(NC(=O)CN2CCCCC2)sc(CN(C)C)c1-c1ccccc1 | 0 | -4 | 10 | 6 | i | -4
Cc1cc(Cl)c2oc(C(=O)N3CCN(C(=O)c4ccco4)CC3)c(C)c2c1 | x | x | x | x | + | 1
CC1CCN(S(=O)(=O)c2ccc(C(=O)Nc3ccccn3)cc2)CC1 | x | x | x | x | i | 0
Cc1cc(C)nc(SCCS(=O)(=O)Cc2ccc(Cl)cc2)n1 | -12 | -1 | -1 | 9 | i | -6
CC1=NN(c2ccccc2)C(=O)/C1=C\c1ccc(Br)s1 | -18 | 11 | 0 | 10 | + | -4
O=C(N/N=C/c1cccc([N+](=O)[O-])c1)C1CC(=O)N(c2ccc(Cl)cc2)C1 (stereo unspecified) | -3 | -5 | -6 | 6 | i | 0
CC(C)C[C@H](NC(=O)OC(C)(C)C)C(=O)N[C@@H](CO)[C@H](O)[C@@H]1C[C@@H]1C(=O)N(C)C | x | x | x | x | i | 13
Cc1nn(CC(=O)N2CCc3ccccc3C2)c(C)c1[N+](=O)[O-] | 22 | 38 | -1 | 85* | i | 0
CCCn1c(SCc2cc(=O)oc3ccc4ccccc4c23)n[nH]c1=O | -3 | 16 | -6 | 17 | i | 6
CCSc1nnc(N2C(=O)CC(c3ccsc3)C3=C2CC(C)(C)CC3=O)s1 (stereo unspecified) | 53* | 5 | 9 | 18 | i | 2
COc1ccc(-c2cc(C(F)(F)F)nc(SCC(=O)NCc3cnn(C)c3C)n2)cc1OC | -10 | -2 | -7 | 2 | + | 2
CCc1ccccc1NC(=O)c1nnn(CC(=O)Nc2cccc(C)c2C)c1N | -5 | 2 | 1 | 17 | i | 6
O=C(/C=C/c1ccc(-c2ccccc2)o1)c1ccccc1 | -3 | -4 | -7 | 3 | i | 64*
